Measurements gathered from unrelated publications.
Protocols differ between the studies behind these lines.
Target: Protein kinase C iota type (PRKCI, Homo sapiens, UniProt P41743)
Residues used in one study (P41743 1-596): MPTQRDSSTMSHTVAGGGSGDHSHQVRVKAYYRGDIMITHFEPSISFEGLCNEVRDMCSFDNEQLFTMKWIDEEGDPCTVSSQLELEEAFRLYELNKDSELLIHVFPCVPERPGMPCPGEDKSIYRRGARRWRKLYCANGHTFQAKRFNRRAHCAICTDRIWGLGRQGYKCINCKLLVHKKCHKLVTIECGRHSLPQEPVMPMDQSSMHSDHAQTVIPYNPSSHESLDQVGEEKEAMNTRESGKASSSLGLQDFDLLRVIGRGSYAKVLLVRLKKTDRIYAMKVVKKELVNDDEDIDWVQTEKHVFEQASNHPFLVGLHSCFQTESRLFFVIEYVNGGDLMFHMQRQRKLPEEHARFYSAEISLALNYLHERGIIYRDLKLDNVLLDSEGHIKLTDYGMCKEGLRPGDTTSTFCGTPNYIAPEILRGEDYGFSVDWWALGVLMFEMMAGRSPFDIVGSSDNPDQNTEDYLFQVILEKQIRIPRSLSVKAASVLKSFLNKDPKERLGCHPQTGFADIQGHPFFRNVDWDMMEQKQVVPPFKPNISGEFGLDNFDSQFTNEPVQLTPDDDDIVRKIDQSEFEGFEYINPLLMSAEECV

`CCCCC(=O)Nc1ccc(-c2ccc3ncn(CCC)c(=O)c3c2)cn1` gave a remaining binding of 91% (binding; competition with immobilised ligand; 0.5 µM).
With `CC(C)S(=O)(=O)c1ccc2nccc(Nc3ccc4sc(C5CCCC5)nc4c3)c2c1` the activity vs control was 107% (enzyme activity; inhibitor; 1 µM).
`CN1CCN(C(=O)c2ccc(NC(=O)Nc3ccc(N(C)c4ccnc(Nc5ccc(CS(C)(=O)=O)cc5)n4)cc3)cc2)CC1` gave a remaining binding of 74% (binding; 1 µM).
`CO[C@@H]1[C@H](N(C)C(=O)c2ccccc2)C[C@H]2O[C@]1(C)n1c3ccccc3c3c4c(c5c6ccccc6n2c5c31)C(=O)NC4` has an inhibition of 43% (enzyme activity; inhibitor; 1 µM).
`Cc1cc(O)c(-c2ccc([C@@H](C)CN(C)C)cc2)c2c1[nH]c(=O)c1sccc12` has an inhibition of 7.26% (cell-free assay; inhibitor; 0.1 µM; lysate).
`C1=C/COCc2cc(ccc2OCCN2CCCC2)Nc2nccc(n2)-c2cccc(c2)COC/1` gave a remaining binding of 95% (binding; 0.1 µM).
`COc1ccc2[nH]c3c4[nH]c5ccc(OC)cc5c4c4c(c3c2c1)C(=O)NC4=O` gave a remaining binding of 63% (binding; 1 µM).
The inhibition of `CC#CC(=O)N1CCC[C@H]1c1nc(-c2ccc(C(=O)Nc3ccccn3)cc2)c2c(N)nccn12` is reported as 0% (enzyme activity; inhibitor; 1 µM).
